Bioassay records as filed in PubChem.
KCC2 mod = modulators of human KCC2 chloride dependent transport; KCC2 cells, thallium flux FluoZin-2 fluorescence; B-score of Tl+ flux slope (higher = more flux/activation; lower = inhibition) at 10 µM; hit rate 2.2% among 190,000; Q9H2X9;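 active = thallium flux slope and its plate-corrected score both differing from the plate sample mean at a set confidence after two filtering rounds, in either direction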;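 also: slope of fluorescence scaled to starting intensity during 10 to 20 s after thallium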
WT yeast gro inh = growth inhibition of WT yeast, mitochondrial fusion screen; mitochondrial fusion phenotypic screen, WT strain; inhibition, % at 10 µM; hit rate 2.1% among 190,000; AID 1362; in the data active = inhibition above about 58%; tested in S. cerevisiae
SKKanGAS inh = blocks kanamycin growth of S. pyogenes SKKanGAS strain; BacTiter-Glo, 6 h; inhibition, % at 7.5 µM; hit rate 1.3% among 300,000; AID 1662;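 active = mean replicate score, as percent of positive control median, at least 50; inconclusive = mean below 50 but one replicate at or above 50; inactive = mean and every replicate below 50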;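 also: strain carries kanamycin resistance gene driven by streptokinase promoter and grows in 40 µg/ml kanamycin; loss of luminescence reflects streptokinase promoter inhibition or plain growth inhibition; 0% = median of DMSO wells and 100% = positive control at its reference dose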
Autophagy mod = alters autophagy in cells | MEF GFP-LC3 puncta imaging; test concentration mostly 10 µM | hit rate 0.98% among 190,000 | calls only at 10 µM (by protocol);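 active = percentage of spot-positive cells more than 3 SD above its plate mean, without a fluorescence outlier flag or 80% toxicity; inconclusive = no clear call, values can overlap the other calls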;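 also: spot-positive cell cutoff set from DMSO-treated cells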
Insulin prom up = MIN6 insulin promoter up-regulation. hit rate 0.3% among 190,000. AID 1625. z-score at 5 µM. MIN6 insulin promoter-GFP reporter, high-content imaging; active compounds read high;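 active = z-score above 3 at 5 µM with at least 500 cells counted in the well; inconclusive = wells under 500 cells, flagged as cytotoxic or low count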
Rad51 HR inh = blocks human Rad51 in homologous recombination. Q06609. hRad51 DNA strand exchange, fluorescence dequenching. inhibition, % at 10 µM. hit rate 0.085% among 200,000;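 active = inhibition above 40% at the single screening dose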;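 also: 0% = DMSO control wells and 100% = blanks with heterologous ssDNA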
Target sequence (Q06609 whole entry, looked up): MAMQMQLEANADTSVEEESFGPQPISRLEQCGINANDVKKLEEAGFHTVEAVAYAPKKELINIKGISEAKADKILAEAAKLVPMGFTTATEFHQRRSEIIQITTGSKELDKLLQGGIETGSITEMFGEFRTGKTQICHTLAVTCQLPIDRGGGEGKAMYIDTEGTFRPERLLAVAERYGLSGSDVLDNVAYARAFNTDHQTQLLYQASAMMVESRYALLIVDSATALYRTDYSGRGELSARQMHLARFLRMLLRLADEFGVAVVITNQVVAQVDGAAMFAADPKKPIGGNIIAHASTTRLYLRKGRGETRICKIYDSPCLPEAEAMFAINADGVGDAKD
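material = hRad51 filaments on single-stranded DNA | reagent = Donor/quencher-labelled 47-bp dsDNA substrate | compound = 10 µM final, single point | schedule = strand-exchange reaction 15 min at room temperature | measured by = fluorescein emission 520 nm, excitation 485 nm | read-out basis = % inhibition versus plate control and blank means | benchmarks = plate controls and plate blanks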
KCC2 secondary = confirmation of human KCC2 transport modulators. shares compounds with KCC2 mod. HEK293-KCC2, thallium flux, FluoZin2 fluorescence; active compounds read high. normalised thallium flux (F/F0 slope) at 10 µM. hit rate 15% among 3,700. AID 1713;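 active = thallium flux slope above the same plate's solvent-only control mean plus 3 SD; inconclusive = the two replicate wells disagree; inactive = no significant difference from solvent-only control wells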
KCC2 bumet counter = thallium flux persisting under bumetanide in KCC2 cells, counter-screen secondary assay | normalized thallium flux at 10 µM | HEK293-KCC2 + bumetanide/ouabain, thallium flux FluoZin2; active compounds read high | shares compounds with KCC2 mod | hit rate 49% among 3,700 | AID 1714;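 active = thallium entry rate above the same plate's blocked-transporter control wells by more than 3 SD; inconclusive = the two repeat wells disagree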;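 also: raw slope of fluorescence over initial fluorescence between 10 and 20 s after thallium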
KCC2 secondary2 = KCC2 (human) modulation, second secondary assay | hit rate 23% among 3,700 | shares compounds with KCC2 mod | normalized thallium flux at 10 µM | HEK293-KCC2, thallium flux FluoZin2 fluorescence; actives lie on both sides; F/F0 rise rate, 10–20 s post-thallium | AID 1715;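 active = thallium flux slope more than 3 SD above or below the plate's solvent-only control mean, mostly below; inconclusive = the two repeat wells disagreed; inactive = no significant shift from solvent-only controls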;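 also: raw slope with 0.1% DMSO as baseline and bumetanide as block control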
HEK293 Tl flux = parental HEK flux effect, counter-screen | shares compounds with KCC2 mod | thallium flux rate (normalised fluorescence) at 10 µM | hit rate 46% among 3,700 | HEK293 parental cells, thallium flux FluoZin2, ouabain; baseline-ratio fluorescence slope, 10–20 s after thallium;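 active = thallium flux rate significantly above the same plate's solvent-only control wells, beyond their mean plus 3 SD; inconclusive = the two replicate wells gave conflicting results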
KCC2 ouabain = modulates human KCC2 on retest with ouabain. shares compounds with KCC2 mod. HEK293-KCC2, thallium flux FluoZin2 fluorescence; bidirectional: low = inhibitor, high = activator. raw Tl+ flux slope (below DMSO = inhibition, above = activation) at 10 µM. hit rate 48% among 3,700. AID 1717;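 active = thallium flux slope beyond 3 SD from same-plate DMSO control mean in most replicates, usually higher, sometimes lower; inconclusive = repeat tests gave conflicting results; inactive = no significant difference from controls in most replicates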;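 also: slope of initial-normalized fluorescence between seconds 10 and 20 after thallium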
HEK293 Tl flux2 = counter-screen for KCC2 modulators: effect in parental HEK293 cells; shares compounds with KCC2 mod; thallium flux FluoZin-2 fluorescence slope; thallium flux slope at 10 µM; hit rate 33% among 3,700;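 active = thallium flux slope above the same plate's solvent-control mean plus 3 SD in both duplicate wells; inconclusive = duplicate wells that disagreed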;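 also: run without ouabain in cells lacking the KCC2 cotransporter; slope of fluorescence scaled to its starting value between 10 and 20 s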
* hit, by the source's call; i = inactive; ? = inconclusive; . = no result given. Only some compounds are listed: those with a hit (about 4.2% of all), similar ones and a draw of the others.

SMILES	KCC2 mod	WT yeast gro inh	SKKanGAS inh	Autophagy mod	Insulin prom up	Rad51 HR inh	KCC2 secondary	KCC2 bumet counter	KCC2 secondary2	HEK293 Tl flux	KCC2 ouabain	HEK293 Tl flux2
COc1ccc(C(=O)Nc2nc3ccc(OC)cc3s2)cc1	.	.	0.5	.	.	.	.	.	.	.	.	.
Cc1nc2c(-c3ccc(Cl)cc3)c(C)[nH]n2c(=O)c1Cc1ccccc1	4.91*	2.6	98.9*	i	?	.	0.00659	0.0129*	?	0.0121*	?	0.0118*
S=c1nc(Cc2ccccc2)[nH]c2ccccc12	.	.	5.1	.	.	.	.	.	.	.	.	.
O=c1nc(Nc2cccc(Cl)c2)oc2cc(Cl)oc(=O)c12	-4.53*	.	7.7	.	0.07	-9.7	0.00622	0.00485	0.029	0.00646	?	0.0102
CCOc1ccc(NC(=O)CSc2nccn(-c3ccc4c(c3)OCCO4)c2=O)cc1	.	.	-7.4	.	.	.	.	.	.	.	.	.
OCCC1CN(Cc2ccon2)CCN1Cc1ccc(F)c(F)c1 (centres undefined)	-0.53	-13.0	-6.4	i	-0.05	-0.3	.	.	.	.	.	.
Oc1ccc(/C=N/NC(=S)Nc2cccnc2)cc1O	0.454	-8.5	-15.5	i	-0.01	9.3	.	.	.	.	.	.
O=C(NCc1ccccc1)C1C2C=CC3(CN(Cc4cccnc4)C(=O)C13)O2 (centres undefined)	1.04	0.9	2.6	i	0.25	1.5	.	.	.	.	.	.
CC(=O)Oc1ccc(C(=O)Nc2nnc(C)s2)cc1	2.43*	1.7	-5.3	i	-0.4	-1.7	0.00858	0.00662	0.0305	0.00664	0.0186	?
CCn1c(SCC(=O)O)nc2ccccc21	.	-4.7	-0.8	i	0.01	-4.0	.	.	.	.	.	.
O=C(NC(=S)Nc1ccc(CN2CCCCC2)cc1)c1ccco1	4.05*	-12.2	3.9	i	0.26	1.8	0.0094	0.0349*	0.034	0.0154*	0.0424*	?
Cc1onc(-c2ccccc2Cl)c1C(=O)NC(=S)Nc1ccc(C(C)(C)C)cc1	6.89*	.	1.5	.	-0.9	15.0	0.00732	0.0118*	0.0312	0.0131*	0.0221	0.013*
Cc1ccc2nc(-c3ccccc3)c(CN3CCSCC3)n2c1	-2.11	-1.7	-5.0	i	-0.39	6.9	.	.	.	.	.	.
CCn1cc(Br)c(C(=O)NC(=S)Nc2ccc(C(=O)OC)cc2)n1	6.17*	6.9	3.5	i	0.36	.	0.011	0.0181*	0.0336	0.0133*	0.0263	0.0123*
Cc1ccc(CN(C)C(=O)c2cc(COc3ccc(F)cc3Cl)on2)o1	.	18.7	-6.8	i	0.01	0.5	0.00698	0.00533	0.0258*	0.00721	?	0.0105
S=C(Nc1ccc(Br)cc1)NC1CCCC1	-0.27	44.5	3.6	i	0.23	.	.	.	.	.	.	.
Cc1nc(Cl)c(C(=O)NC(C)(C)C)c(C)c1Cl	0.221	-4.6	5.3	i	.	4.4	.	.	.	.	.	.
Cc1ccc(Cn2nnc3c(=O)n(CC(=O)N4CCN(c5ccccc5)CC4)cnc32)cc1	-3.23*	-14.1	-9.7	i	.	-4.6	0.00753	0.00592	0.0309	0.00638	?	0.00954
COc1ccc(NC(=O)CSc2nccn2Cc2ccc(F)cc2)cc1	.	.	6.1	.	.	.	.	.	.	.	.	.
O=C(O)c1ccc(NNC(=S)Nc2cc(C(F)(F)F)ccc2Cl)cc1	.	.	4.4	.	.	.	.	.	.	.	.	.
CC(=O)Nc1ccc(C(=O)OCC(=O)c2ccc(C)c([N+](=O)[O-])c2)cc1	-1.44	17.5	-7.8	i	0.18	.	.	.	.	.	.	.
Cc1cccc(OCC(=O)N/N=C/CC(C)c2ccccc2)c1C (centres undefined)	-4.47*	7.4	7.5	i	0.1	5.5	0.0089	0.00535	0.0309	0.00737	?	0.0112
CC1Cc2ccccc2N1C(=O)CN(C)S(=O)(=O)c1cccc2cccnc12 (centres undefined)	.	0.5	-3.9	i	-0.77	5.7	0.00558	0.00549	0.0227*	0.00724	?	0.0105
Fc1ccc(NC(=S)Nc2cc(Cl)ccc2Cl)cc1	3.53*	-36.6	-8.1	i	.	-6.8	0.00799	0.0155*	?	0.0183*	0.0263*	0.0146*
CCOc1cccc(C(=O)Nc2ccc(N(CC)CC)cc2)c1	0.0396	7.0	-1.2	i	-0.56	0.2	.	.	.	.	.	.
SMILES	KCC2 mod	WT yeast gro inh	SKKanGAS inh	Autophagy mod	Insulin prom up	Rad51 HR inh	KCC2 secondary	KCC2 bumet counter	KCC2 secondary2	HEK293 Tl flux	KCC2 ouabain	HEK293 Tl flux2
N#C/C(=C\c1ccc(-c2ccccc2[N+](=O)[O-])o1)C(=O)Nc1nc(-c2cccs2)cs1	7.74*	3.2	26.6	i	0.05	-4.1	0.0183	0.0268*	0.0316	0.0174*	0.0219*	0.0157*
CCOc1ccc(NC(=O)NC2CCS(=O)(=O)C2)cc1 (centres undefined)	.	.	-0.6	.	.	.	.	.	.	.	.	.
O=C(NCc1ccco1)c1cc(-c2ccc(F)cc2)on1	0.0224	-0.4	1.3	i	-0.67	-3.1	.	.	.	.	.	.
COc1ccc(-c2nnc(NC(=O)c3ccccc3C)o2)cc1	4.49*	63.9*	33.5	.	1.04	-9.8	0.0149*	0.0239*	0.0308	0.0128*	0.0265	?
COc1cccc(-c2cc(C(=O)NC3CCCCC3)no2)c1	.	.	18.1	.	.	.	.	.	.	.	.	.
O=C(N=C1SC2CS(=O)(=O)CC2N1c1ccccc1Cl)C1CCCO1 (centres undefined)	.	.	-2.1	.	.	.	.	.	.	.	.	.
Cc1nc2scc(-c3ccc(Cl)cc3)c2c(=O)o1	.	-16.4	8.1	i	-1.09	-1.2	0.0094	0.00672	0.0326	0.004	0.0194	0.0111
COc1ccc(-c2nc(CN3CCN(Cc4ccccc4)CC3)c(C)o2)cc1	.	.	1.3	.	.	.	.	.	.	.	.	.
COc1ccccc1N1CCN(C(=S)NC(=O)/C=C/c2ccccc2)CC1	6.71*	.	44.2	.	0.68	8.8	0.0059	0.0109*	0.0335	0.0136*	?	0.014*
